Laboratory results published in ChEMBL document CHEMBL1154693, “Discovery of trans-4-[1-[[2,5-Dichloro-4-(1-methyl-3-indolylcarboxamido)phenyl]acetyl]-(4S)-methoxy-(2S)-pyrrolidinylmethoxy]cyclohexanecarboxylic acid: an orally active, selective very late antigen-4 antagonist” (J Med Chem, 2009).

Tests used:
Integrin alpha-4/beta-1 [1] = target: T1, Integrin alpha-4/beta-1 (Homo sapiens, UniProt P05556+P13612); experiment: Inhibition of europium labeled human VCAM1/Fc chimera binding to human VLA-4 alpha-4-beta-1 expressed in Chinese hamster 4B4 cells at 2 uM by fluorimetric assay; type: cell-based
How it was run: (§1)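 CHO-K1 4B4 cells transfected with human α4 and β1, plated at 3 × 10⁵ cells/mL and cultured 2 days, washed with HEPES pH 7.5 buffer containing Ca, Mg, Mn. Compound plus Eu-labeled human VCAM-1/Fc (final 1 nM), with or without human serum albumin, 60 min at room temperature; washed, Eu time-resolved fluorescence read; duplicates.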

Integrin alpha-4/beta-1 [2] = target: T1, Integrin alpha-4/beta-1; experiment: Inhibition of europium labeled human VCAM1/Fc chimera binding to human VLA-4 alpha-4-beta-1 expressed in Chinese hamster 4B4 cells at 2 uM in presence of 3% HSA by fluorimetric assay; type: cell-based; how it was run: as §1
Integrin alpha-4/beta-1 [3] = target: T1, Integrin alpha-4/beta-1; experiment: Inhibition of europium labeled human VCAM1/Fc chimera binding to human VLA-4 alpha-4-beta-1 expressed in Chinese hamster 4B4 cells by fluorimetric assay; type: cell-based
Integrin alpha-4/beta-1 [4] = target: T1, Integrin alpha-4/beta-1; experiment: Inhibition of europium labeled human VCAM1/Fc chimera binding to human VLA-4 alpha-4-beta-1 expressed in Chinese hamster 4B4 cells in presence of 3% HSA by fluorimetric assay; type: cell-based; how it was run: as §1
[5] = Drug level in BALB/c mouse serum at 10 mg/kg, po after 15 mins; type: ADME, organism-based; set-up: dose 10 mg/kg, route oral; details: read-out: Drug uptake
How it was run: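 Serum (final 0.01-10%) assayed in the VLA-4/VCAM-1 binding assay, and concentration estimated from a calibration curve of compound spiked into untreated mouse serum.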

[6] = Clearance in Sprague-Dawley rat at 1 mg/kg, iv; type: ADME, organism-based; set-up: dose 1 mg/kg, route intravenous; details: in vivo
How it was run: (§2)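 Male Sprague-Dawley rats (7 weeks), fasted 18 h, four per group. 1 mg/kg oral in 0.5% MC or iv in saline, each with 3 equiv NaOH. Plasma drawn at 0.08 (iv) or 0.25 (po), 0.5, 1, 2 and 6 h; LC/MS/MS quantitation, noncompartmental parameters.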

[7] = Volume of distribution at steady state in Sprague-Dawley rat at 1 mg/kg, iv; type: ADME, organism-based; set-up: dose 1 mg/kg, route intravenous; details: in vivo, read-out: Vdss; how it was run: as §2
[8] = Half life in Sprague-Dawley rat at 1 mg/kg, iv; type: ADME, organism-based; set-up: dose 1 mg/kg, route intravenous; details: in vivo; how it was run: as §2
Mus musculus [9] = experiment: Antiinflammatory activity in Ascaris suum antigen-induced BALB/c AnNCrj mouse asthma model assessed as inhibition of eosinophil infiltration in BAL fluid at 5 mg.kg, po bid administered 15 mins before and 8, 24 and 32 hrs after antigen challenge measured 48 hrs after antigen challenge; type: functional
How it was run: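 Female BALB/c AnNCrj mice given cyclophosphamide 150 mg/kg po (day 0), sensitized ip with Ascaris suum extract plus alum on days 2 and 14, challenged intratracheally day 22. Compound in 0.5% MC/0.03% Tween 80 po 15 min before and 8, 24, 32 h after challenge; BAL at 48 h, eosinophils from total count times Wright-stained differential.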

[10] = Oral bioavailability in rat; details: in vivo
in vivo = details: rat, plasma
Mus musculus [11] = experiment: Toxicity in BALB/c AnNCrj mouse assessed as induction of cholestatic liver injury at 50 mg/kg, iv for 2 days; type: organism-based; set-up: dose 50 mg/kg, route intravenous; details: in vivo, 48 h
How it was run: (§3)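 Mice dosed iv at 50 mg/kg or orally at 25 or 200 (mg/kg)/day for 2 days, then assessed for liver injury.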

Mus musculus [12] = experiment: Toxicity in BALB/c AnNCrj mouse assessed as induction of cholestatic liver injury at 25 mg/kg, po for 2 days; type: organism-based; set-up: dose 25 mg/kg, route oral; details: in vivo, 48 h; how it was run: as §3
Integrin alpha-4/beta-1 [13] = target: T1, Integrin alpha-4/beta-1; experiment: Inhibition of europium labeled human VCAM1/Fc chimera binding to human VLA-4 alpha-4-beta-1 expressed in Chinese hamster 4B4 cells at 1.7 uM in presence of 3% HSA by fluorimetric assay; type: cell-based; how it was run: as §1
Integrin alpha-4/beta-1 [14] = target: T1, Integrin alpha-4/beta-1; experiment: Inhibition of europium labeled human VCAM1/Fc chimera binding to human VLA-4 alpha-4-beta-1 expressed in Chinese hamster 4B4 cells at 1.7 uM by fluorimetric assay; type: cell-based; how it was run: as §1
Integrin alpha-4/beta-1 [15] = target: T1, Integrin alpha-4/beta-1; experiment: Inhibition of europium labeled human VCAM1/Fc chimera binding to human VLA-4 alpha-4-beta-1 expressed in Chinese hamster 4B4 cells at 1.8 uM in presence of 3% HSA by fluorimetric assay; type: cell-based; how it was run: as §1

T1 sequence (P05556 whole entry): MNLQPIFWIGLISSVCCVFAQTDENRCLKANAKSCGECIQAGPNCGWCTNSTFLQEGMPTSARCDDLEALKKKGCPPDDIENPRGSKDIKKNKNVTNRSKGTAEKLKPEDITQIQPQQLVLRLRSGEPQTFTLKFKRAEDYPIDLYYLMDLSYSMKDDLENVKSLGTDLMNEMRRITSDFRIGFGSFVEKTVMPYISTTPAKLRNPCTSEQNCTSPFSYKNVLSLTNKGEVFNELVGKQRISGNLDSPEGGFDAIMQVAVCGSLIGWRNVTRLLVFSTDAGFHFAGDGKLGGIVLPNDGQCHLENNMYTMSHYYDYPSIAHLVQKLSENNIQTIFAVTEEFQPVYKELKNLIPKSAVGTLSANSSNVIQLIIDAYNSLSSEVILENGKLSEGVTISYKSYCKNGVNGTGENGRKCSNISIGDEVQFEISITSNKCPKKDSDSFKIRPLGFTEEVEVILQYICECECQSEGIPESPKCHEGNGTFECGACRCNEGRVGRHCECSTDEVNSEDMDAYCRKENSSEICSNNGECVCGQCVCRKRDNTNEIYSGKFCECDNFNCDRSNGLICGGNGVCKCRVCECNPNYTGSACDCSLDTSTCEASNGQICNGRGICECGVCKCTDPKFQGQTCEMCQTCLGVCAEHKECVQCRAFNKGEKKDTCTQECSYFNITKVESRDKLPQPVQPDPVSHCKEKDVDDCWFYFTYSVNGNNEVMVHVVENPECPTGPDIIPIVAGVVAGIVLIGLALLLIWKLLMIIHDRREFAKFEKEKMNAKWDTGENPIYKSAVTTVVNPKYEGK
T1 sequence (P13612 whole entry): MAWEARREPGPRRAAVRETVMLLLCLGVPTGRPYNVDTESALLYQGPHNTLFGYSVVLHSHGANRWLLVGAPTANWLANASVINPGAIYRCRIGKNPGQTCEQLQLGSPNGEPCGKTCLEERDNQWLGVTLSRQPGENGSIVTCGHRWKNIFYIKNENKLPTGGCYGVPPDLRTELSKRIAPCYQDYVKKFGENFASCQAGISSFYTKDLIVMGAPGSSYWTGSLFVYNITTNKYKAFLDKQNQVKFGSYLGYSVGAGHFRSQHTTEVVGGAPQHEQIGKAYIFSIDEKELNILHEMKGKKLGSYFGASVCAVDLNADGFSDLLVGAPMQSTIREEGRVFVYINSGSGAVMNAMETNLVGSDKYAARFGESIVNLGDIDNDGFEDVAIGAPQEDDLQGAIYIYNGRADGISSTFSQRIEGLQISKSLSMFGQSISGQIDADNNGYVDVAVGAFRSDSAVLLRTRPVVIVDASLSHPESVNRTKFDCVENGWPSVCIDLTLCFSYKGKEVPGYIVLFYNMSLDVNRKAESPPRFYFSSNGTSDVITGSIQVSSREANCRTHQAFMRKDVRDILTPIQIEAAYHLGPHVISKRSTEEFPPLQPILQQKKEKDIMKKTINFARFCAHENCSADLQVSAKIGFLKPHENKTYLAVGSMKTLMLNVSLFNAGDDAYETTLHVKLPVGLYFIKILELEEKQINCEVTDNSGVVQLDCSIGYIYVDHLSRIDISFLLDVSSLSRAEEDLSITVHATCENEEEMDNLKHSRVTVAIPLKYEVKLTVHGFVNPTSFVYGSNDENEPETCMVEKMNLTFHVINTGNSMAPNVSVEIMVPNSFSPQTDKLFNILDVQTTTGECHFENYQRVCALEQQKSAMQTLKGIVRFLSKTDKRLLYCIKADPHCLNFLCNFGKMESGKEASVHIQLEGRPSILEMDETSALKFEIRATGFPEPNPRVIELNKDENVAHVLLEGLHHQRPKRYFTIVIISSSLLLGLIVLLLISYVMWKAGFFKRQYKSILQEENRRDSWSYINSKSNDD

| Compound | IC50 (Integrin alpha-4/beta-1 [3]) [nM] | IC50 (Integrin alpha-4/beta-1 [4]) [nM] | concentration at 0.25 h [5] [ng/mL] | further results |
| --- | --- | --- | --- | --- |
| Cc1ccccc1Cc1nc2ccc(CC(=O)N3C[C@@H](F)C[C@H]3CO[C@H]3CC[C@H](C(=O)O)CC3)cc2o1 |  |  |  | inhibition (Integrin alpha-4/beta-1 [1]): 33%; inhibition (Integrin alpha-4/beta-1 [2]): 7% |
| Cc1cccc2oc(Nc3ccc(CC(=O)N4C[C@@H](F)C[C@H]4CO[C@H]4CC[C@H](C(=O)O)CC4)cc3Cl)nc12 | 12 | 290 |  |  |
| O=C(Nc1ccc(CC(=O)N2C[C@@H](F)C[C@H]2CO[C@H]2CC[C@H](C(=O)O)CC2)cc1Cl)N1CCc2ccccc21 | 1.9 | 83 | 1100 |  |
| O=C(Nc1ccc(CC(=O)N2C[C@@H](F)C[C@H]2CO[C@H]2CC[C@H](C(=O)O)CC2)cc1Cl)c1nccc2ccccc12 | 14 | 418 |  |  |
| Cc1ccc(F)cc1Nc1nc2ccc(CC(=O)N3C[C@@H](F)C[C@H]3CO[C@H]3CC[C@H](C(=O)O)CC3)c(F)c2o1 | 2.8 | 439 | 912 |  |
| Cc1cc(F)ccc1Nc1nc2ccc(CC(=O)N3C[C@@H](F)C[C@H]3CO[C@H]3CC[C@H](C(=O)O)CC3)c(F)c2o1 | 12 | 1680 |  |  |
| O=C(Nc1cc(F)c(CC(=O)N2C[C@@H](F)C[C@H]2CO[C@H]2CC[C@H](C(=O)O)CC2)cc1Cl)c1nccc2ccccc12 | 32 | 1670 |  |  |
| Cn1cc(C(=O)Nc2cc(F)c(CC(=O)N3CCC[C@H]3CO[C@H]3CC[C@H](C(=O)O)CC3)cc2Cl)c2ccccc21 | 12 | 370 |  |  |
| Cn1cc(C(=O)Nc2ccc(CC(=O)N3C[C@@H](F)C[C@H]3CO[C@H]3CC[C@H](C(=O)O)CC3)cc2Cl)c2ccccc21 | 2.6 | 92 | 5160 | clearance [6]: 5 mL/min/kg; Vd [7]: 0.139 L/kg; half-life [8]: 42 min; inhibition (INH) (Mus musculus [9]): 13% |
| O=C(Cc1ccc(Nc2nc3ccccc3o2)c(Cl)c1)N1C[C@@H](F)C[C@H]1CO[C@H]1CC[C@H](C(=O)O)CC1 | 5.9 | 138 | 508 |  |
| Cc1ccccc1NC(=O)Nc1ccc(CC(=O)N2C[C@@H](F)C[C@H]2COc2ccc(C(=O)O)cc2)cc1Cl |  |  |  | bioavailability [10]: 11%; clearance (in vivo): 31.5 mL/min/kg |
| Cn1cc(C(=O)Nc2cc(F)c(CC(=O)N3C[C@@H](F)C[C@H]3CO[C@H]3CC[C@H](C(=O)O)CC3)cc2Cl)c2ccccc21 | 5 | 284 | 11400 | clearance [6]: 2.6 mL/min/kg; Vd [7]: 0.153 L/kg; half-life [8]: 54 min; inhibition (INH) (Mus musculus [9]): 57%; Activity (Mus musculus [11]): Toxic; Activity (Mus musculus [12]): Toxic |
| O=C(Cc1ccc(Nc2nc3cc(F)ccc3o2)c(Cl)c1)N1C[C@@H](F)C[C@H]1CO[C@H]1CC[C@H](C(=O)O)CC1 | 7.3 | 223 | 358 |  |
| Cc1ccc(F)cc1Nc1nc2ccc(CC(=O)N3C[C@@H](F)C[C@H]3CO[C@H]3CC[C@H](C(=O)O)CC3)cc2o1 | 4.4 | 131 | 448 |  |
| Cn1cc(C(=O)Nc2cc(Cl)c(CC(=O)N3C[C@@H](F)C[C@H]3CO[C@H]3CC[C@H](C(=O)O)CC3)cc2Cl)c2ccccc21 | 5.5 | 241 | 1880 |  |
| Cn1cc(C(=O)Nc2cc(Cl)c(CC(=O)N3C[C@@H](O)C[C@H]3CO[C@H]3CC[C@H](C(=O)O)CC3)cc2Cl)c2ccccc21 | 7.8 | 70 | 93 |  |
| O=C(Nc1ccc(CC(=O)N2C[C@@H](F)C[C@H]2CO[C@H]2CC[C@H](C(=O)O)CC2)cc1Cl)c1c[nH]c2ccccc12 | 0.53 | 3.9 | 193 | clearance [6]: 61.1 mL/min/kg; Vd [7]: 0.668 L/kg; half-life [8]: 12 min |
| O=C(Nc1cc(F)c(CC(=O)N2C[C@@H](F)C[C@H]2CO[C@H]2CC[C@H](C(=O)O)CC2)cc1Cl)N1CCc2ccccc21 | 2.7 | 171 | 2960 |  |
| O=C(Nc1cc(F)c(CC(=O)N2C[C@@H](F)C[C@H]2CO[C@H]2CC[C@H](C(=O)O)CC2)cc1Cl)c1n[nH]c2ccccc12 | 8.5 | 108 | 848 |  |
| O=C(Cc1ccc(Nc2nc3cccc(F)c3o2)c(Cl)c1)N1C[C@@H](F)C[C@H]1CO[C@H]1CC[C@H](C(=O)O)CC1 | 40 | 1030 |  |  |
| Cn1cc(C(=O)Nc2cc(F)c(CC(=O)N3C[C@@H](O)C[C@H]3CO[C@H]3CC[C@H](C(=O)O)CC3)cc2Cl)c2ccccc21 | 6.4 | 45 | 452 |  |
| CC(C)n1cc(C(=O)Nc2ccc(CC(=O)N3C[C@@H](F)C[C@H]3CO[C@H]3CC[C@H](C(=O)O)CC3)cc2Cl)c2ccccc21 |  |  |  | inhibition (Integrin alpha-4/beta-1 [13]): 8%; inhibition (Integrin alpha-4/beta-1 [14]): 41% |
| CCn1cc(C(=O)Nc2ccc(CC(=O)N3C[C@@H](F)C[C@H]3CO[C@H]3CC[C@H](C(=O)O)CC3)cc2Cl)c2ccccc21 | 204 |  |  | inhibition (Integrin alpha-4/beta-1 [13]): 21% |
| CO[C@H]1C[C@@H](CO[C@H]2CC[C@H](C(=O)O)CC2)N(C(=O)Cc2cc(Cl)c(NC(=O)c3cn(C)c4ccccc34)cc2F)C1 | 2.9 | 36 | 9400 | inhibition (INH) (Mus musculus [9]): 30% |
| Cc1ccccc1Nc1nc2ccc(CC(=O)N3C[C@@H](F)C[C@H]3CO[C@H]3CC[C@H](C(=O)O)CC3)c(F)c2o1 | 3 | 70 | 363 |  |
| O=C(Nc1ccc(CC(=O)N2C[C@@H](F)C[C@H]2CO[C@H]2CC[C@H](C(=O)O)CC2)cc1Cl)c1nsc2ccccc12 | 2.7 | 196 | 2150 |  |
| O=C(Nc1cc(F)c(CC(=O)N2C[C@@H](F)C[C@H]2CO[C@H]2CC[C@H](C(=O)O)CC2)cc1Cl)c1noc2ccccc12 | 128 |  |  | inhibition (Integrin alpha-4/beta-1 [13]): 19% |
| O=C(Nc1cc(F)c(CC(=O)N2C[C@@H](F)C[C@H]2CO[C@H]2CC[C@H](C(=O)O)CC2)cc1Cl)c1nsc2ccccc12 | 7.5 | 176 | 307 |  |
| O=C(Cc1ccc(Nc2nc3ccc(F)cc3o2)c(Cl)c1)N1C[C@@H](F)C[C@H]1CO[C@H]1CC[C@H](C(=O)O)CC1 | 20 | 630 |  |  |
| Cc1c(F)cccc1Nc1nc2ccc(CC(=O)N3C[C@@H](F)C[C@H]3CO[C@H]3CC[C@H](C(=O)O)CC3)c(F)c2o1 | 47 |  |  | inhibition (Integrin alpha-4/beta-1 [15]): 13% |
